Assay results from ChEMBL document CHEMBL2040727, “Substituted thiazoles VI. Synthesis and antitumor activity of new 2-acetamido- and 2 or 3-propanamido-thiazole analogs” (2012).

Key:
Assay type in all cases: functional
HCT-15 = assay: Growth inhibition of human HCT15 cells at 10 uM after 48 hrs by coulter counter analysis; conditions: HCT-15, 48 h, read-out: GI
In short: (§1)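 Single-dose NCI 60-line panel screen of test compounds. Cells grown in RPMI 1640 with 10% FBS. Compounds dissolved in DMSO, then diluted in phosphate buffer saline (final DMSO below 1%). Wells run in duplicate at 6 × 10⁴ cells/ml. Controls held PBS and DMSO at matching dilutions. Incubation 48 h at 37 °C under humidified 5% CO2. Cells diluted tenfold in saline and counted by Coulter counter. Percent growth inhibition taken from mean-graph of treated-cell growth.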

MDA-MB-468 = assay: Growth inhibition of human MDA-MB-468 cells at 10 uM after 48 hrs by coulter counter analysis; conditions: MDA-MB-468, 48 h, read-out: GI; in short: as §1
HL-60(TB) = assay: Growth inhibition of human HL-60(TB) cells at 10 uM after 48 hrs by coulter counter analysis; conditions: HL-60, 48 h, read-out: GI
In short: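 Cells grown in RPMI 1640 with 10% FBS. Compound was dissolved in DMSO and diluted in PBS (under 1% DMSO final), then added in duplicate wells to culture at 6 × 10⁴ cells/ml. PBS/DMSO vehicle controls were included. Incubated at 37 °C, humidified 5% CO₂, for 48 h. Cells were diluted 10-fold in saline and Coulter-counted. Single-dose NCI-60 screen, read as percent growth inhibition.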

A549 = assay: Growth inhibition of human A549/ATCC cells at 10 uM after 48 hrs by coulter counter analysis; conditions: A549, 48 h, read-out: GI; in short: as §1
OVCAR-3 = assay: Growth inhibition of human OVCAR3 cells at 10 uM after 48 hrs by coulter counter analysis; conditions: OVCAR-3, 48 h, read-out: GI; in short: as §1
BT-549 = assay: Growth inhibition of human BT549 cells at 10 uM after 48 hrs by coulter counter analysis; conditions: BT-549, 48 h, read-out: GI; in short: as §1
[1] = Growth inhibition of human Hs 578T cells at 10 uM after 48 hrs by coulter counter analysis; conditions: read-out: GI; in short: as §1
SF-268 = assay: Growth inhibition of human SF268 cells at 10 uM after 48 hrs by coulter counter analysis; conditions: SF-268, 48 h, read-out: GI; in short: as §1
RPMI-8226 = assay: Growth inhibition of human RPMI8226 cells at 10 uM after 48 hrs by coulter counter analysis; conditions: RPMI-8226, 48 h, read-out: GI; in short: as §1
IGROV-1 = assay: Growth inhibition of human IGROV1 cells at 10 uM after 48 hrs by coulter counter analysis; conditions: IGROV-1, 48 h, read-out: GI; in short: as §1
NCI-H460 = assay: Growth inhibition of human NCI-H460 cells at 10 uM after 48 hrs by coulter counter analysis; conditions: NCI-H460, 48 h, read-out: GI; in short: as §1
SNB-19 = assay: Growth inhibition of human SNB19 cells at 10 uM after 48 hrs by coulter counter analysis; conditions: SNB-19, 48 h, read-out: GI; in short: as §1
SW-620 = assay: Growth inhibition of human SW620 cells at 10 uM after 48 hrs by coulter counter analysis; conditions: SW-620, 48 h, read-out: GI
In short: (§2)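 Single-dose screen in the NCI 60 cell line panel. Cells grown in RPMI 1640 with 10% FBS. Compounds dissolved in DMSO and diluted in phosphate buffered saline, final DMSO under 1%. Duplicate wells seeded from culture at 6 × 10⁴ cells/ml. Incubated 48 h at 37 °C, humidified, 5% CO2. Cells diluted tenfold in saline and Coulter-counted. Percent growth inhibition computed against PBS/DMSO controls.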

PC-3 = assay: Growth inhibition of human PC3 cells at 10 uM after 48 hrs by coulter counter analysis; conditions: PC-3, 48 h, read-out: GI; in short: as §1
COLO 205 = assay: Growth inhibition of human COLO205 cells at 10 uM after 48 hrs by coulter counter analysis; conditions: COLO 205, 48 h, read-out: GI; in short: as §1
Malme-3M = assay: Growth inhibition of human MALME-3M cells at 10 uM after 48 hrs by coulter counter analysis; conditions: read-out: GI; in short: as §1
SN12C = assay: Growth inhibition of human SN12C cells at 10 uM after 48 hrs by coulter counter analysis; conditions: read-out: GI; in short: as §1
HOP-92 = assay: Growth inhibition of human HOP92 cells at 10 uM after 48 hrs by coulter counter analysis; conditions: HOP-92, 48 h, read-out: GI; in short: as §1
DU-145 = assay: Growth inhibition of human DU145 cells at 10 uM after 48 hrs by coulter counter analysis; conditions: DU-145, 48 h, read-out: GI; in short: as §1
U-251 = assay: Growth inhibition of human U251 cells at 10 uM after 48 hrs by coulter counter analysis; conditions: U-251, 48 h, read-out: GI; in short: as §2
HCC 2998 = assay: Growth inhibition of human HCC2998 cells at 10 uM after 48 hrs by coulter counter analysis; conditions: HCC 2998, 48 h, read-out: GI; in short: as §1
SK-MEL-28 = assay: Growth inhibition of human SK-MEL-28 cells at 10 uM after 48 hrs by coulter counter analysis; conditions: SK-MEL-28, 48 h, read-out: GI; in short: as §1
HT-29 = assay: Growth inhibition of human HT-29 cells at 10 uM after 48 hrs by coulter counter analysis; conditions: HT-29, 48 h, read-out: GI; in short: as §1
LOX IMVI = assay: Growth inhibition of human LOXIMVI cells at 10 uM after 48 hrs by coulter counter analysis; conditions: read-out: GI; in short: as §1
SF-539 = assay: Growth inhibition of human SF539 cells at 10 uM after 48 hrs by coulter counter analysis; conditions: SF-539, 48 h, read-out: GI; in short: as §1
CAKI-1 = assay: Growth inhibition of human Caki1 cells at 10 uM after 48 hrs by coulter counter analysis; conditions: CAKI-1, 48 h, read-out: GI; in short: as §1
RXF 393 = assay: Growth inhibition of human RXF393 cells at 10 uM after 48 hrs by coulter counter analysis; conditions: RXF 393, 48 h, read-out: GI; in short: as §1
UO-31 = assay: Growth inhibition of human UO31 cells at 10 uM after 48 hrs by coulter counter analysis; conditions: UO-31, 48 h, read-out: GI; in short: as §2
A498 = assay: Growth inhibition of human A498 cells at 10 uM after 48 hrs by coulter counter analysis; conditions: A498, 48 h, read-out: GI; in short: as §1
K562 = assay: Growth inhibition of human K562 cells at 10 uM after 48 hrs by coulter counter analysis; conditions: K562, 48 h, read-out: GI; in short: as §1
CCRF-CEM = assay: Growth inhibition of human CCRF-CEM cells at 10 uM after 48 hrs by coulter counter analysis; conditions: read-out: GI; in short: as §1
786-0 = assay: Growth inhibition of human 786-0 cells at 10 uM after 48 hrs by coulter counter analysis; conditions: 786-0, 48 h, read-out: GI; in short: as §1
[2] = Growth inhibition of human NCI-ADR-RES cells at 10 uM after 48 hrs by coulter counter analysis; conditions: read-out: GI; in short: as §1

SMILES	inhibition of growth at 10 µM (HCT-15) [%]	inhibition of growth at 10 µM (HL-60(TB)) [%]	inhibition of growth at 10 µM (A549) [%]	inhibition of growth at 10 µM (OVCAR-3) [%]	inhibition of growth at 10 µM (BT-549) [%]	inhibition of growth at 10 µM [1] [%]	inhibition of growth at 10 µM (SF-268) [%]	inhibition of growth at 10 µM (RPMI-8226) [%]	inhibition of growth at 10 µM (IGROV-1) [%]	inhibition of growth at 10 µM (NCI-H460) [%]	inhibition of growth at 10 µM (SNB-19) [%]	inhibition of growth at 10 µM (SW-620) [%]	inhibition of growth at 10 µM (PC-3) [%]	inhibition of growth at 10 µM (COLO 205) [%]	inhibition of growth at 10 µM (Malme-3M) [%]	inhibition of growth at 10 µM (SN12C) [%]	inhibition of growth at 10 µM (DU-145) [%]	inhibition of growth at 10 µM (U-251) [%]	inhibition of growth at 10 µM (HCC 2998) [%]	inhibition of growth at 10 µM (SK-MEL-28) [%]	other results
CCOC(=O)c1sc(NC(=O)C(C)N(CC)CC)nc1C (configuration not stated)	< 10	< 10	< 10	< 10	< 10	< 10	< 10	< 10	< 10	< 10	< 10	< 10	< 10	< 10	< 10	< 10	< 10	< 10	< 10	< 10	inhibition of growth at 10 µM (MDA-MB-468): < 10%; inhibition of growth at 10 µM (HOP-92): < 10%; inhibition of growth at 10 µM (HT-29): < 10%; inhibition of growth at 10 µM (LOX IMVI): < 10%; inhibition of growth at 10 µM (SF-539): < 10%; inhibition of growth at 10 µM (CAKI-1): 12%; inhibition of growth at 10 µM (RXF 393): < 10%; inhibition of growth at 10 µM (UO-31): < 10%; inhibition of growth at 10 µM (A498): < 10%; inhibition of growth at 10 µM (K562): < 10%; inhibition of growth at 10 µM (CCRF-CEM): < 10%; inhibition of growth at 10 µM (786-0): < 10%; inhibition of growth at 10 µM [2]: < 10%
CCOC(=O)c1sc(NC(=O)C(C)N2CCOCC2)nc1C (configuration not stated)	< 10	< 10	< 10	< 10	< 10	< 10	< 10	< 10	< 10	< 10	< 10	< 10	< 10	< 10	< 10	< 10	< 10	< 10	< 10	< 10	inhibition of growth at 10 µM (MDA-MB-468): < 10%; inhibition of growth at 10 µM (HOP-92): < 10%; inhibition of growth at 10 µM (HT-29): < 10%; inhibition of growth at 10 µM (LOX IMVI): < 10%; inhibition of growth at 10 µM (SF-539): < 10%; inhibition of growth at 10 µM (CAKI-1): < 10%; inhibition of growth at 10 µM (RXF 393): < 10%; inhibition of growth at 10 µM (UO-31): 14.2%; inhibition of growth at 10 µM (A498): < 10%; inhibition of growth at 10 µM (K562): < 10%; inhibition of growth at 10 µM (CCRF-CEM): < 10%; inhibition of growth at 10 µM (786-0): < 10%; inhibition of growth at 10 µM [2]: < 10%
O=C(CCCl)Nc1nc(-c2ccccc2)cs1	73	17.9	53.1	98	74.5	< 10	63	93.1	50	63.6	29.3	70.7	57.9	55.6	68.2	57.2	89.8	55.8	15.8	19.4	inhibition of growth at 10 µM (HT-29): 76.1%; inhibition of growth at 10 µM (LOX IMVI): 47.8%; inhibition of growth at 10 µM (SF-539): 81.5%; inhibition of growth at 10 µM (CAKI-1): 69.3%; inhibition of growth at 10 µM (RXF 393): 80.4%; inhibition of growth at 10 µM (UO-31): 83.2%; inhibition of growth at 10 µM (A498): 78.4%; inhibition of growth at 10 µM (K562): 69.3%; inhibition of growth at 10 µM (CCRF-CEM): 92.7%; inhibition of growth at 10 µM (786-0): 36.7%; inhibition of growth at 10 µM [2]: 59.6%
